Cdc25B block: human M-phase inducer phosphatase 2 inhibition. inhibition, %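 (compounds tested at 10 µM final in the well)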. AID 368. recombinant Cdc25B, OMFP fluorescence Ex485/Em525. P30305. hit rate 0.1% among 65,000; in the data active = inhibition above about 50%
Hsp90 block: displaces geldanamycin probe from tumor Hsp90; P07900; NCI-N417 lysate Hsp90, Cy3B-geldanamycin FP displacement; inhibition, % at 30 µM; hit rate 0.35% among 64,000;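 active = inhibition above 50%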;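 note: 0% = tracer plus lysate wells and 100% = tracer alone without lysate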
BAP1 inh: inhibitors of human BAP1 deubiquitinase. Q92560. recombinant BAP1, Ub-AMC hydrolysis fluorescence kinetic; active compounds read low. calls only at 20 µM. hit rate 0.48% among 72,000;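 active = activity remaining at or below 50% of control, provided the compound also passes the data quality filters; inactive = the rest, including low values that fail the filters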;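 note: 100% = DMSO wells rate and 0% = substrate alone blank rate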
Target sequence (Q92560 whole entry, looked up): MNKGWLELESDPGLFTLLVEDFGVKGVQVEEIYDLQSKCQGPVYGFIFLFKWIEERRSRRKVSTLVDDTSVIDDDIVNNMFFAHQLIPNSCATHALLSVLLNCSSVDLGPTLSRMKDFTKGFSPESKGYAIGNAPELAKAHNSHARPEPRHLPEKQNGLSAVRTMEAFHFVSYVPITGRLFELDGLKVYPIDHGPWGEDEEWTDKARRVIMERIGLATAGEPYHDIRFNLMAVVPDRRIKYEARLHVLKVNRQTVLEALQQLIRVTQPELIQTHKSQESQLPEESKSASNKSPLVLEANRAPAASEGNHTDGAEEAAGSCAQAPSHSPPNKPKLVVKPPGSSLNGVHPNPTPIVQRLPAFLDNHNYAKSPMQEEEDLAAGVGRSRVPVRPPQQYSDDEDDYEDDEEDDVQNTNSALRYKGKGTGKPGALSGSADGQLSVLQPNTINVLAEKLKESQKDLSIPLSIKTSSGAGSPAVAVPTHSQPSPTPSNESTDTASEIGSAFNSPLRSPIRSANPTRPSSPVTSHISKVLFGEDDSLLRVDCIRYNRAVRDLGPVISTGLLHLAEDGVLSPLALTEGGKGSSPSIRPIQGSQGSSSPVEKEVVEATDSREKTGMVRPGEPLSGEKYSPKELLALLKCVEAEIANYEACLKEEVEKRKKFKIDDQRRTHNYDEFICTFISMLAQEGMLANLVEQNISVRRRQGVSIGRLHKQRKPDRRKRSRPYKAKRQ
DUSP1 inh: blocks human MKP-1 phosphatase activity; inhibition, %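 (compounds tested at a single concentration somewhere between 10 and 100 µM)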; recombinant MKP-1, OMFP hydrolysis fluorescence; hit rate 0.15% among 65,000;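 active = inhibition above about 50%, limit read from the data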;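 note: 0% = DMSO max control wells and 100% = wells with enzyme stopped by NaOH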
E coli RNAP: inhibitors of Escherichia coli RNA polymerase; E. coli RNA polymerase, fluorescence transcription assay; P0A8V2; inhibition, %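 (tested at 10 µM)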; hit rate 0.2% among 62,000; in the data active = inhibition above about 20%;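 note: 0% = enzyme without compound and 100% = no enzyme blank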
Ecoli tolC: E. coli tolC mutant growth inhibition; AID 573; growth inhibition, % at 10 µM (by protocol); E. coli BW25113 tolC mutant growth, OD615; hit rate 2.2% among 65,000;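 active = growth inhibition at or above a cutoff equal to the mean over every tested compound plus 3 SD, cut at about 60% in these data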;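 note: growth measured after 20 h incubation at 37 °C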
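Test system: tolC-deleted E. coli BW25113; medium: LB with kanamycin 50 µg/mL; compound: single-point testing at 10 µM; incubation: 20 h compound exposure of bacteria at 37 °C; signal: OD at 615 nm; evaluation: growth inhibition in percent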
* marks the source's active call; other numbers are inactive results; ! = a repeat was not active. Sampled rows, rich in hits. Any-hit rate of the full collection: about 2.9%.

`COc1ccc(C(C(O)C(=O)c2c[nH]c3ccccc23)N2CCN(c3ccc(OC)cc3)CC2)cc1` (stereo not drawn) gave Cdc25B block 0, Hsp90 block -1, BAP1 inh inactive, DUSP1 inh 22, E coli RNAP 5 and Ecoli tolC 76*.
Screening CCc1nnc(NC(=O)c2cccc(C(=O)Nc3nnc(CC)s3)n2)s1 returned Cdc25B block 5, Hsp90 block -2, BAP1 inh inactive, DUSP1 inh 2, E coli RNAP -1 and Ecoli tolC 94*.
Cc1ccc(S(=O)(=O)Nc2ccc(Br)cc2C(=O)c2cccc(Cl)c2)cc1 was read as BAP1 inh inactive.
c1ccc(-c2cnc3n2CCCCC3)cc1 was read as BAP1 inh inactive.
O=C(Nc1cc2ccccc2cc1NC(=O)c1cccs1)c1cccs1 was read as BAP1 inh inactive.
Screening O=[N+]([O-])c1ccc(O)c(C=Nc2ccccc2-c2nc3ccccc3s2)c1 returned BAP1 inh inactive.
CCn1cc(C(=O)O)c(=O)c2cc(F)c(N3CCNCC3)cc21 was read as Cdc25B block -12, Hsp90 block 3, BAP1 inh inactive, DUSP1 inh -21, E coli RNAP 11 and Ecoli tolC 1.
For CCN(CCCNC(=O)CN1C(=O)COc2ccccc21)c1ccccc1 the results were Cdc25B block 7, DUSP1 inh 14, E coli RNAP 11 and Ecoli tolC 12.
Screening CC(O)c1c(OCc2ccccc2)ncnc1OCc1ccccc1 (stereo not drawn) returned Cdc25B block -8, Hsp90 block -3, BAP1 inh inactive, DUSP1 inh -8, E coli RNAP 7 and Ecoli tolC 66*.
`Cc1ccc(O)c(-c2cc3ccccc3[nH]2)c1` gave Cdc25B block -6, Hsp90 block -3, DUSP1 inh -5, E coli RNAP 8 and Ecoli tolC 100*.
`COCCn1nnnc1C(C(C)C)N(Cc1ccccc1)Cc1cc2cc(OC)ccc2[nH]c1=O` (stereo not drawn) gave Cdc25B block 2, Hsp90 block -1, BAP1 inh inactive, DUSP1 inh 41, E coli RNAP 6 and Ecoli tolC 76*.
Screening COC(=O)c1ccc(N2C(=O)c3ccc(C(=O)Oc4ccccc4)cc3C2=O)cc1 returned BAP1 inh inactive.
C=CCN1CCc2cc(O)c(O)cc2C(c2ccccc2)C1 (stereo not drawn) was read as Hsp90 block 56* and BAP1 inh inactive.
Screening OCc1nc2ccccc2n1CCCOc1ccc(Br)cc1 returned Cdc25B block -11, Hsp90 block -6, BAP1 inh inactive, DUSP1 inh 12, E coli RNAP 4 and Ecoli tolC 67*.
Screening CCOC(=O)Cc1nnc2c(Nc3ccccc3F)nc3nonc3n12 returned Cdc25B block 1, Hsp90 block 6, BAP1 inh inactive, DUSP1 inh 5, E coli RNAP 11 and Ecoli tolC 79*.
Screening OCCN1CCN(c2nc(-c3ccccc3)c3cc(Cl)ccc3n2)CC1 returned Cdc25B block -4, Hsp90 block 2, BAP1 inh inactive, DUSP1 inh 30, E coli RNAP 8 and Ecoli tolC 100*.
O=[N+]([O-])c1ccc(S(=O)(=O)Nc2nc3ccccc3s2)cc1 was read as BAP1 inh inactive.
Cc1ccc2[nH]c3c(c2c1)CCC3=O was read as Cdc25B block -16, Hsp90 block -3, BAP1 inh inactive, DUSP1 inh 8, E coli RNAP 9 and Ecoli tolC -2.
Screening CCC(NC(C)C)C(O)c1ccc(O)c(O)c1 (stereo not drawn) returned Cdc25B block 10, Hsp90 block 59*!, BAP1 inh inactive, DUSP1 inh 16, E coli RNAP 17 and Ecoli tolC 19.
For CCCCOc1ccc(NC(=O)c2ccc([N+](=O)[O-])cc2Cl)cc1 the results were BAP1 inh inactive.
COc1ccc(CNC(=O)COc2ccc(S(=O)(=O)NC(C)C)cc2)cc1 was read as Cdc25B block -7, Hsp90 block -10, BAP1 inh inactive, DUSP1 inh 1, E coli RNAP 11 and Ecoli tolC -8.
For Cn1c(CSc2nc3ccc(Br)cc3[nH]2)nc2ccccc21 the results were Cdc25B block -7, Hsp90 block -3, BAP1 inh inactive, DUSP1 inh 1, E coli RNAP 3 and Ecoli tolC 34.
`CN(C1CCS(=O)(=O)C1)S(=O)(=O)c1ccc(N2CCCC2=O)cc1` (stereo not drawn) gave Cdc25B block -7, Hsp90 block -6, BAP1 inh inactive, DUSP1 inh 5, E coli RNAP 21* and Ecoli tolC -15.
For CN(C)S(=O)(=O)c1ccc(S(=O)(=O)N(Cc2ccco2)Cc2ccccc2Cl)cc1 the results were Cdc25B block 7, Hsp90 block 3, BAP1 inh inactive, DUSP1 inh -1, E coli RNAP 2 and Ecoli tolC -17.
For [O-][N+]1=c2ccc(Nc3ccccc3)cc2=NC12CCCCC2 the results were Cdc25B block -9, Hsp90 block 46, BAP1 inh inactive, DUSP1 inh 21, E coli RNAP 3 and Ecoli tolC 90*.
COc1ccc(-c2[nH]c(-c3cccc(OC)c3)nc2SCC(=O)NCc2ccco2)cc1 was read as Cdc25B block -14, Hsp90 block -1, BAP1 inh inactive, DUSP1 inh -3, E coli RNAP 7 and Ecoli tolC 67*.
Screening O=C(Oc1ccc(F)cc1)c1cccc([N+](=O)[O-])c1 returned BAP1 inh inactive.
For O=C(CC1CCCCC1)c1c(O)c2ccccc2oc1=O the results were Cdc25B block -4, Hsp90 block -3, BAP1 inh inactive, DUSP1 inh 6, E coli RNAP 13 and Ecoli tolC 100*.
For O=C(O)CCN1C(=O)c2ccccc2C1=O the results were Cdc25B block 3, Hsp90 block -3, BAP1 inh inactive, DUSP1 inh -5, E coli RNAP 6 and Ecoli tolC -14.
CC(=O)c1ccc(N2C(=O)c3cccc([N+](=O)[O-])c3C2=O)cc1 was read as BAP1 inh inactive.
Screening COC(=O)c1ccc(O)c(Sc2cc(C(=O)OC)ccc2O)c1 returned Cdc25B block -1, Hsp90 block 3, BAP1 inh inactive, DUSP1 inh 8, E coli RNAP 5 and Ecoli tolC 87*.

Screening results from PubChem BioAssay.
